Reference: ChEMBL document CHEMBL1143020, “Antimalarial activity of 1-aryl-3,3-dialkyltriazenes” (2007)

Legend:
Assay type in all cases: functional
Mus musculus [1] = assay: Survival rate in Plasmodium berghei NK65 infected JCL-ICR mice (Mus musculus) at 100 mg/kg body weight after 14 days; conditions: 336 h
Outline: (§1)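 Female JCL-ICR mice (4–5 weeks), 5 per group, were infected i.p. on day 0 with 0.2 mL of a 1:100 saline dilution of donor-mouse blood (3.3×10^6 parasitized erythrocytes). Triazenes were dosed at 100 mg/kg in 5% gum arabic or corn oil, and chloroquine at 50 mg/kg, twice, at 2 and 48 h post-infection. Controls got 5% gum arabic. Mice were monitored daily, with survival rate at day 14.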

Plasmodium berghei [2] = assay: Antimalarial activity as parasitaemia after 7 days against Plasmodium berghei NK65 infected JCL-ICR mice (Mus musculus) at 100 mg/kg
Outline: (§2)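 Female mice aged 4–5 weeks, 5 per group, were infected ip on day 0 with 0.2 mL of 1:100 donor blood in saline (3.3×10^6 parasitized erythrocytes). 100 mg/kg was given twice, at 2 and 48 h post-infection, in 5% gum arabic/saline (solids) or corn oil (oils). Tail-blood thin smears on days 3, 7 and 14 were methanol-fixed and Giemsa-stained (2%, 2 h). % infected erythrocytes was counted microscopically.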

Plasmodium berghei [3] = assay: Antimalarial activity as parasitaemia after 3 days against Plasmodium berghei NK65 infected JCL-ICR mice (Mus musculus) at 100 mg/kg; outline: as §2
Plasmodium berghei [4] = assay: Antimalarial activity as parasitaemia after 14 days against Plasmodium berghei NK65 infected JCL-ICR mice (Mus musculus) at 100 mg/kg; outline: as §2
Plasmodium berghei [5] = assay: Antimalarial activity as parasitaemia after 7 days against Plasmodium berghei NK65 infected JCL-ICR mice (Mus musculus) at 50 mg/kg
Outline: (§3)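 Chloroquine reference arm: 5 female mice aged 4–5 weeks per group, infected ip on day 0 with 0.2 mL of 1:100 diluted donor blood (3.3×10^6 parasitized erythrocytes). 50 mg/kg was given at 2 and 48 h post-infection. On days 7 and 14, tail-blood smears were methanol-fixed and stained with 2% Giemsa for 2 h, and % parasitized erythrocytes was scored by microscopy.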

Mus musculus [6] = assay: Survival rate in Plasmodium berghei NK65 infected JCL-ICR mice (Mus musculus) at 50 mg/kg body weight after 14 days; conditions: 336 h; outline: as §1
Plasmodium berghei [7] = assay: Antimalarial activity as parasitaemia after 14 days against Plasmodium berghei NK65 infected JCL-ICR mice (Mus musculus) at 50 mg/kg; outline: as §3

Compound | survival at 100 mg/kg (Mus musculus [1]) | Activity (Plasmodium berghei [2]) | Activity (Plasmodium berghei [3]) | Activity (Plasmodium berghei [4]) | Activity (Plasmodium berghei [5]) | survival at 50 mg/kg (Mus musculus [6]) | Activity (Plasmodium berghei [7])
Cc1cccc(C)c1/N=N/N(C)C | 0% | 53.9% | 1.7% |  |  |  | 
CN(C)/N=N/c1ccc(C(F)(F)F)cc1 | 80% | 17.6% | 4.8% | 67.9% |  |  | 
Cc1cccc(C)c1/N=N/N1CCCC1 | 40% | 54.6% | 5.6% | 81.7% |  |  | 
Cc1cc(C)c(/N=N/N2CCCCC2)c(C)c1 | 0% | 76.4% | 4.2% |  |  |  | 
FC(F)(F)c1ccc(/N=N/N2CCCC2)cc1 | 0% | 66.3% | 2.9% |  |  |  | 
FC(F)(F)c1ccc(/N=N/N2CCCCC2)cc1 | 0% | 44.6% | 2.3% |  |  |  | 
Cc1cccc(C)c1/N=N/N1CCCCC1 | 0% | 76.4% | 4.2% |  |  |  | 
Cc1cc(C)c(/N=N/N(C)C)c(C)c1 | 40% | 12.4% | 4.4% | 73.3% |  |  | 
Cc1cc(C)c(/N=N/N2CCCC2)c(C)c1 | 60% | 38.5% | 4.1% | 74.6% |  |  | 
CN(C)/N=N/c1ccc(F)cc1 | 20% | 53.5% | 1.7% | 60.4% |  |  | 
CN(C)/N=N/c1ccc(Cl)cc1 | 60% | 27% | 4.8% | 62.5% |  |  | 
CCN(CC)CCCC(C)Nc1ccnc2cc(Cl)ccc12 (configuration not stated) [CHLOROQUINE] |  |  |  |  | <1% | 100% | 8.5%
